Test results from publication PMC12749109 (Nature Communications, 2025).
Entries after “also recorded” stand apart in the source; their conditions may differ. Like-named read-outs stand apart in the source and are kept apart here.

How the values were obtained:
GALR2 [1] = assay: NFAT-luc luciferase; format: cell-based; settings: HEK293, GALR2, luciferase, 12 h
Method in brief: (§1)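 HEK293 cells were transfected (Lipofectamine) with empty pcDNA3.1 or GALR plasmid (2 μg) plus CRE, NFAT-RE or SRE luciferase reporter. After 36 h, medium was replaced with serum-free medium containing test peptide, diluted in DMEM from a 1 mM water stock, for 12 h. Luciferase was read 48 h post-transfection. Technical triplicate; mean ± SD; 37 °C, 5% CO2.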

GALR2 [2] = assay: CRE-luc luciferase; format: cell-based; settings: HEK293, GALR2, luciferase, 12 h
Method in brief: as §1

mGALR2 = assay: G protein pathway activation, HEK293 luciferase; format: cell-based; settings: mouse GALR2, vs cGAL53
Method in brief: as §1

GALR2 [3] = assay: SRE-luc luciferase; format: cell-based; settings: HEK293, GALR2, luciferase, 12 h
Method in brief: as §1

mGALR2 mutants = assay: Tango β-arrestin2 recruitment, binding-site mutants; format: cell-based, mouse
ARRB2 = assay: 2% DSS colitis in Arrb2 cKO mice, overall; format: in vivo, mouse; settings: Arrb2 cKO (gut epithelial) mice, vs AAV control mice
Method in brief: (§2)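 Male Arrb2fl/fl or Gnaqfl/fl mice (7–8 weeks) were fasted overnight, anaesthetised, and given 100 μL AAV8-Vil-cre or AAV8-Vil-null (1E+11 vg/mL) by catheter 4 cm into the colon. One week later they received 2% DSS in drinking water for 7 days. Read-outs were body weight, DAI, colon length, H&E, serum IL-6/IL-1β ELISA, and colonic Il6/Tnf/Il1b/Tgfb1/Tjp1/Ocln mRNA.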

hGALR2 = assay: G protein pathway activation, HEK293 luciferase; format: cell-based; settings: human GALR2, vs cGAL53
Method in brief: as §1

GALR2 [4] = assay: G protein versus β-arrestin2 signaling bias at GALR2; format: cell-based; settings: for G protein activation / ARRB2 recruitment via GALR2: GALR2, overall statement
colon transcriptome = assay: RNA-seq of colon tissue, DSS-induced colitis mice; format: in vivo; settings: mouse colon
Method in brief: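 Total RNA was extracted from mouse colon with Trizol, sequenced on BGIseq500 and mapped to the mouse genome. Data were analysed in R and reported as mean ± SEM.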

Gnaq = assay: 2% DSS colitis in Gnaq cKO mice, overall; format: in vivo, mouse; settings: Gnaq cKO (gut epithelial) mice, vs AAV control mice
Method in brief: as §2

GALR1 [5] = assay: NFAT-luc luciferase; format: cell-based; settings: HEK293, GALR1, luciferase, 12 h
Method in brief: as §1

GALR1 [6] = assay: SRE-luc luciferase; format: cell-based; settings: HEK293, GALR1, luciferase, 12 h
Method in brief: as §1

DSS-induced colitis [7] = assay: DSS-induced colitis in wild-type mice, overall therapeutic efficacy; format: in vivo, mouse; settings: for alleviation of colitis / intestinal inflammation, overall: chicken and mouse colitis models, overall statement
[8] = Tolerability of peptide alone in healthy male mice, overall; format: in vivo, mouse; settings: daily i.p. for six consecutive days
Method in brief: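 Healthy male mice received daily i.p. test peptide for six consecutive days alongside a saline-injected control group. Body weight, water intake, food intake and colon length were recorded.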

[9] = tested on: DSS-induced intestinal inflammation; format: in vivo, chicken; settings: for IBD-related symptoms in DSS-treated chickens: chicken, 4% DSS oral gavage, daily i.p. peptide
Method in brief: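 Forty 21-day-old male yellow-feathered broilers were split into control, DSS and two peptide groups under 24 h light, with free food and water. DSS groups were gavaged with […] of 4% DSS daily from day 21 to 29. Treated birds got 100 μL of 50 μM peptide i.p. daily. TNF-α, IL-1β and IL-6 were measured by ELISA in jejunum/ileum homogenates (1:9 w/v ice-cold PBS, pH 7.4; 5000 × g, 10 min, 4 °C).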

GALR1 [10] = assay: CRE-luc luciferase; format: cell-based; settings: HEK293, GALR1, luciferase, 12 h
Method in brief: as §1

Caco2 cells = assay: RT-qPCR cytokine expression, Caco2 cell inflammation model; format: cell-based, human; settings: IL-1β + TNF-α; for expression of Il6, Il23 and Tgfb1 induced by IL-1β and TNF-α: RT-qPCR
GALR3 [11] = assay: CRE-luc luciferase; format: cell-based; settings: HEK293, GALR3, luciferase, 12 h
Method in brief: as §1

GALR3 [12] = assay: NFAT-luc luciferase; format: cell-based; settings: HEK293, GALR3, luciferase, 12 h
Method in brief: as §1

GALR3 [13] = assay: SRE-luc luciferase; format: cell-based; settings: HEK293, GALR3, luciferase, 12 h
Method in brief: as §1

GALR3 [14] = assay: DSS-induced colitis in Galr3-KO mice, overall; format: in vivo, mouse; settings: 3% DSS, cGAL53 3 μM
intestinal barrier = assay: FD4 intestinal permeability, Galr2-KO mice; format: in vivo, mouse; settings: Galr2-deficient mice, DSS
Method in brief: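 Mice were fasted 12 h before and during the test, then gavaged with FITC-dextran FD4 (25 mg/mL in 0.05 M PBS) at 20 mL/kg. Plasma was collected 3 h later, diluted 1:2 in PBS, and fluorescence read at excitation 490 nm / emission 520 nm.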

ZO-1, occludin [15] = assay: IHC of ZO-1 and occludin in colon, Galr2-KO mice; format: in vivo, mouse; settings: DSS, compared with Galr2 KO-DSS group
Method in brief: (§3)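 Colon sections from DSS-treated mice were incubated overnight at 4 °C with anti-ZO-1 (1:1000) or anti-occludin (1:200), then HRP-conjugated secondary antibody. Signal was developed with DAB, sections counterstained with hematoxylin, and staining quantified by image analysis.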

DSS-induced colitis [16] = assay: H&E histology/HAI and endoscopy, DSS-induced colitis, wild-type mice; format: in vivo; settings: mouse, 3% DSS, peptide 3 μM daily i.p.
Method in brief: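 Colons from mice given 3% DSS (8 days) and daily i.p. test peptide (3 μM) were fixed in 4% paraformaldehyde, paraffin-embedded, sectioned and H&E-stained. Sections were scored for epithelial damage, inflammatory infiltration, crypt loss and ulceration; n = 6/group.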

GALR1 [17] = assay: Tango β-arrestin2 recruitment, HTLA cells; format: cell-based
Method in brief: (§4)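 Tango assay used HTLA cells, a HEK293T line expressing a tTA-dependent luciferase reporter and β-arrestin2, transfected with GALR plasmid (2 μg). Test peptide in serum-free DMEM was added 36 h post-transfection for 12 h, then luciferase activity was measured. Mean ± SD.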

GALR3 [18] = assay: Tango β-arrestin2 recruitment, HTLA cells; format: cell-based
Method in brief: as §4

GALR2 [19] = assay: DSS-induced colitis in Galr2-KO mice, overall; format: in vivo, mouse; settings: Galr2-KO mice (or GALR2 inhibition where stated), cGAL53 3 μM
GALR2 [20] = assay: Tango and BRET β-arrestin2 recruitment; format: cell-based
Method in brief: as §4

TNBS-induced colitis = TNBS-induced colitis in C57BL/6 mice, overall therapeutic efficacy; format: in vivo, mouse; settings: TNBS intrarectal, peptide 3 μM
Method in brief: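 Male C57BL/6 mice (8–12 weeks) under 1.5% isoflurane received 100 μL of 2.5% TNBS (5% TNBS in water mixed 1:1 with ethanol) into the colon lumen. Controls received 50% ethanol only. Test peptide was given at 3 μM. Weight was monitored daily, and mice were killed 72 h after induction for colon length and histology; n = 6/group.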

ZO-1, occludin [21] = assay: IHC of ZO-1 and occludin in colon, DSS-induced colitis, wild-type mice; format: in vivo; settings: mouse colon, 3% DSS, peptide 3 μM daily i.p.
Method in brief: as §3

DSS-induced colitis [22] = assay: DSS-induced colitis, female mice, overall therapeutic efficacy; format: in vivo, mouse; settings: female C57BL/6 mice, 2.5% DSS, peptide 3 μM daily i.p.
Method in brief: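 Female C57BL/6 mice (9–10 weeks, 20 ± 2 g) were randomised into four groups and given 2.5% DSS in drinking water ad libitum for 8 days, with daily i.p. test peptide (3 μM). Body weight was recorded daily. Colon length was measured after sacrifice, and distal colon was fixed in 4% formalin.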

GALR2b = assay: Tango β-arrestin2 recruitment, HTLA cells; format: cell-based, chicken
Method in brief: as §4

| Substance | Gq (NFAT-luc) activation (GALR2 [1]) | Gs (CRE-luc) activation (GALR2 [2]) | Gi (SRE-luc) activation (GALR2 [3]) | β-arrestin2 recruitment after mutation of predicted unique binding sites (mGALR2 mutants) | therapeutic effects (weight loss, colon shortening, intestinal damage, inflammation) (ARRB2) | bias at GALR2 (GALR2 [4]) | G protein activation / ARRB2 recruitment via GALR2 (GALR2 [4]) | DSS-changed pathways (KEGG) (colon transcriptome) | expression levels of immune-related genes (colon transcriptome) | ability to alleviate weight loss, colon shortening, intestinal damage, inflammation (Gnaq) | Gq (NFAT-luc) activation (GALR1 [5]) | Gi (SRE-luc) activation (GALR1 [6]) | alleviation of colitis / intestinal inflammation, overall (DSS-induced colitis [7]) | body weight, water and food intake, colon length (tolerability) [8] | IBD-related symptoms in DSS-treated chickens [9] | Gs (CRE-luc) activation (GALR1 [10]) | concentration giving (similar) anti-inflammatory effect (Caco2 cells) [µM] | expression of Il6, Il23 and Tgfb1 induced by IL-1β and TNF-α (Caco2 cells) | Gs (CRE-luc) activation (GALR3 [11]) | Gq (NFAT-luc) activation (GALR3 [12]) | further results |
| --- | --- | --- | --- | --- | --- | --- | --- | --- | --- | --- | --- | --- | --- | --- | --- | --- | --- | --- | --- | --- | --- |
| GWTLNSAGYLLGPHAVDNHRSFNDKHGFT-NH2 [cGAL29] | more robust activation; also recorded: can activate | more robust activation; also recorded: can activate | can activate | affected | significantly diminished; also recorded: negated the therapeutic effects | G protein- | stronger activation of G protein signaling pathways via GALR2 | significantly modulated | significantly reduced | significantly reduced | not GALR1 | not GALR1 | alleviated intestinal inflammation symptoms in mouse colitis induced by DSS and TNBS | neither peptide affected body weight, water, and food intake, nor colon length, indicating good tolerability | ameliorated IBD-related symptoms in chickens, manifested as reductions of body weight loss, intestinal bleeding points and tissue damage | not GALR1 | 10 | reduced | can activate | can activate | activation of G protein pathways (mGALR2): more strongly than cGAL53; activation of G protein pathways (hGALR2): more strongly than cGAL53; expression of colonic inflammatory factors induced by DSS ([9]; chickens): reduced the expression of colonic inflammatory factors; Gi (SRE-luc) activation (GALR3 [13]): can activate |
| GWTLNSAGYLLGPRRIDHLLMIKEMPIARGREEAPGA-YAVDNHRSFNDKHGFT-NH2 [cGAL53] | can activate; also recorded: activated | can activate; also recorded: activated | can activate; also recorded: activated | affected | significantly diminished; also recorded: negated the therapeutic effects | β-arrestin2- biased agonizts of GALR2 | significantly enhances the recruitment of ARRB2 to GALR2 | significantly modulated | significantly reduced | significantly reduced | not GALR1 | not GALR1 | superior therapeutic efficacy compared to the conserved GAL29 peptide; also recorded: superior protective effects against DSS-induced inflammation in both chickens and mice; also recorded: alleviates colitis-associated weight loss, colon shortening, bleeding, and inflammation in both chickens and mice; also recorded: greater therapeutic efficacy in treating intestinal inflammation in chickens and mice | neither peptide affected body weight, water, and food intake, nor colon length, indicating good tolerability | ameliorated IBD-related symptoms in chickens, manifested as reductions of body weight loss, intestinal bleeding points and tissue damage | not GALR1 | 0.1 | reduced | can activate | can activate | colitis symptoms (GALR3 [14]): significant improvement in colitis symptoms; circulating FD4 tracer levels (intestinal barrier): remained unchanged; expression of ZO-1 and occludin (ZO-1, occludin [15]): did not increase; endoscopic and colon tissue damage scores (DSS-induced colitis [16]): most pronounced improvements; ARRB2 (β-arrestin2) recruitment (GALR1 [17]): significantly enhanced; ARRB2 (β-arrestin2) recruitment (GALR3 [18]): significantly enhanced; inflammation-related pathways (GSVA) (colon transcriptome; compared to cGAL29): significantly greater reductions; colitis symptoms / effects of cGAL53 (GALR2 [19]): abolished in Galr2-deficient mice; also recorded: did not exhibit any change; also recorded: completely abolishes the effects of cGAL53; ARRB2 (β-arrestin2) recruitment (GALR2 [20]): significantly enhanced; also recorded: preferentially activated ARRB2; colitis symptoms (DSS-induced colitis [7]; WT mice, 3% DSS, cGAL53 3 μM): significant improvement in colitis symptoms; alleviation of colitis / intestinal inflammation, overall (DSS-induced colitis [7]; listed as GAL53): superior protective effects against intestinal inflammation in birds and mammals; also recorded: exerts protective effects in chemical models of IBD; alleviation of colitis / intestinal inflammation, overall (DSS-induced colitis [7]; listed as chicken GAL53): superior efficacy over the conserved GAL29; DSS-induced body weight reduction, colon shortening and DAI increase (DSS-induced colitis [7]; mouse, 3% DSS in drinking water, peptide 3 μM daily i.p.): superior therapeutic efficacy over the shorter galanin variants (cGAL29 and hGAL30); also recorded: superior therapeutic efficacy in mouse colitis compared to cGAL29; TNBS-induced colitis (colon length, histopathological damage) (TNBS-induced colitis): more effective than cGAL29, nearly reversing the colon length and histopathological damage; IBD-related symptoms in DSS-treated chickens ([9]; listed as GAL53): superior therapeutic efficacy; ZO-1 and occludin protein and mRNA levels (ZO-1, occludin [21]): markedly enhanced; therapeutic effect in female mice with DSS-induced colitis (DSS-induced colitis [22]): superior therapeutic benefits; ARRB2 (β-arrestin2) recruitment (GALR2b): significantly enhanced; Gi (SRE-luc) activation (GALR3 [13]): can activate |
